ChEMBL document CHEMBL2380287, “PEG mediated synthesis and pharmacological evaluation of some fluoro substituted pyrazoline derivatives as antiinflammatory and analgesic agents” (2013)

System: Rattus norvegicus
Test: Analgesic activity in rat at 25 mg/kg, po after 60 mins by radiant heat tail flick method relative to control
Assay type: functional
Conditions: 1 h
Procedure, shortened: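 Rats, six per group, were dosed orally at 25 mg/kg. Analgesia was measured at 60 min by the radiant heat tail flick method and expressed as percentage analgesia. Animals were kept on a 12/12 h light/dark cycle with free access to water and standard pellet diet.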

Q: `CC(=O)N1N=C(c2ccc(F)cc2)CC1c1cn(-c2ccccc2)nc1-c1ccc(F)cc1` (stereo not given) was tested. Which inhibition in vivo at 25 mg/kg did it give?
A: The inhibition in vivo at 25 mg/kg was 43%.

Q: For `CC(=O)N1N=C(c2ccc(F)cc2)CC1c1cn(-c2ccccc2)nc1-c1ccc(Cl)cc1` (stereo not given), which inhibition in vivo at 25 mg/kg is on record?
A: The inhibition in vivo at 25 mg/kg was 44%.

Q: How did the inhibition in vivo at 25 mg/kg turn out when `CC(=O)N1N=C(c2ccc(F)cc2)CC1c1cn(-c2ccccc2)nc1-c1ccc(Br)cc1` (stereo not given) was run?
A: Its inhibition in vivo at 25 mg/kg is 71%.

Q: `CC(=O)N1N=C(c2ccc(F)cc2)CC1c1cn(-c2ccccc2)nc1-c1ccc(C)cc1` (stereo not given) was tested. Which inhibition in vivo at 25 mg/kg did it give?
A: Its inhibition in vivo at 25 mg/kg is 110%.

Q: For `COc1ccc(-c2nn(-c3ccccc3)cc2C2CC(c3ccc(F)cc3)=NN2C(C)=O)cc1` (stereo not given), which inhibition in vivo at 25 mg/kg is on record?
A: Its inhibition in vivo at 25 mg/kg is 66%.

Q: How did the inhibition in vivo at 25 mg/kg turn out when `CC(=O)N1N=C(c2ccc(F)cc2)CC1c1cn(-c2ccccc2)nc1-c1cccc([N+](=O)[O-])c1` (stereo not given) was run?
A: Its inhibition in vivo at 25 mg/kg is 109%.

Q: For `CC(=O)N1N=C(c2ccc(F)cc2)CC1c1cn(-c2ccccc2)nc1-c1ccccc1` (stereo not given), which inhibition in vivo at 25 mg/kg is on record?
A: The inhibition in vivo at 25 mg/kg was 35%.

Q: `Fc1ccc(C2=NN(c3ccccc3)C(c3cn(-c4ccccc4)nc3-c3ccc(F)cc3)C2)cc1` (stereo not given) was tested. Which inhibition in vivo at 25 mg/kg did it give?
A: Its inhibition in vivo at 25 mg/kg is 41%.

Q: For `Fc1ccc(C2=NN(c3ccccc3)C(c3cn(-c4ccccc4)nc3-c3ccc(Cl)cc3)C2)cc1` (stereo not given), which inhibition in vivo at 25 mg/kg is on record?
A: The inhibition in vivo at 25 mg/kg was 43%.

Q: Which inhibition in vivo at 25 mg/kg does the source give for `Fc1ccc(C2=NN(c3ccccc3)C(c3cn(-c4ccccc4)nc3-c3ccc(Br)cc3)C2)cc1` (stereo not given) here?
A: The inhibition in vivo at 25 mg/kg was 71%.

Q: For `Cc1ccc(-c2nn(-c3ccccc3)cc2C2CC(c3ccc(F)cc3)=NN2c2ccccc2)cc1` (stereo not given), which inhibition in vivo at 25 mg/kg is on record?
A: Its inhibition in vivo at 25 mg/kg is 110%.

Q: `COc1ccc(-c2nn(-c3ccccc3)cc2C2CC(c3ccc(F)cc3)=NN2c2ccccc2)cc1` (stereo not given) was tested. Which inhibition in vivo at 25 mg/kg did it give?
A: Its inhibition in vivo at 25 mg/kg is 66%.

Q: Which inhibition in vivo at 25 mg/kg does the source give for `O=[N+]([O-])c1cccc(-c2nn(-c3ccccc3)cc2C2CC(c3ccc(F)cc3)=NN2c2ccccc2)c1` (stereo not given) here?
A: The inhibition in vivo at 25 mg/kg was 108%.

Q: Which inhibition in vivo at 25 mg/kg does the source give for `Fc1ccc(C2=NN(c3ccccc3)C(c3cn(-c4ccccc4)nc3-c3ccccc3)C2)cc1` (stereo not given) here?
A: The inhibition in vivo at 25 mg/kg was 35%.

Q: Which inhibition in vivo at 25 mg/kg does the source give for `CC(=O)Oc1ccccc1C(=O)O` [ASPIRIN] here?
A: Its inhibition in vivo at 25 mg/kg is 119%.
